Hits are enriched below; roughly 3.3% of the tested compounds scored in any of these assays.
Arr AP2 block: inhibitors of beta-arrestin/AP2 binding, primary screen, biochemical, GPCR trafficking, flow cytometry | actives 0.31% (n = 340,000) | beta-arrestin 1 C-terminal peptide binding to AP2 beta2-adaptin appendage (human) | FITC-arrestin peptide / GST-AP2 beads; AP2 beta2 appendage carries R879A mutation | inhibition, % at 10 µM;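 active means inhibition above a set limit, near 3 SD of compounds lacking own fluorescence, cut at about 54% in these data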;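 further: plate controls were DMSO wells for no effect and 5 µM unlabelled arrestin peptide for full effect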
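Assay system: GST-AP2 R879A bound to glutathione beads, E. coli-expressed; Medium: PBS with 0.05% Tween 20 and 0.1% BSA; Also added: fluorescein-tagged arrestin peptide at 50 nM final; Timing: 12 min plus 1 h, RT; Measured by: flow cytometry, FL1 (488/535 nm); Evaluation: percent drop in bead-associated FITC signal.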
PfM18AAP inh: PfM18AAP inhibitors, malaria aminopeptidase, primary screen, biochemical, QFRET, recombinant enzyme; M18 aspartyl aminopeptidase (Plasmodium falciparum 3D7); H-Glu-NHMec fluorogenic cleavage; inhibition, % at 7.35 µM; actives 1.2% (n = 290,000); AID 1822, 2009;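 active means inhibition above the campaign mean inhibition over all tested compounds plus 3 SD, cut at about 28% in these data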;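 further: 0% = plate median of test compound wells and 100% = 2 mM ZnCl2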
sPLA2-III inh: human group III sPLA2 inhibitors, primary screen, biochemical, QFRET, BODIPY PC-A2 liposome substrate. actives 0.56% (n = 370,000). AID 743126, 2013. inhibition, % at 12.2 µM. Group 3 secretory phospholipase A2 (Homo sapiens), Q9NZ20. QFRET BODIPY PC-A2 liposome hydrolysis, fluorescence;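 active means inhibition above mean plus 3 SD of compounds lying within the high and low control bounds, cut at about 19% in these data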;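 further: 0% = median of test compound wells and 100% = no enzyme DMSO wells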
NRP1-CendR mod: modulators of CendR peptide binding to NRP-1, primary screen, biochemical, fluorescence polarization, uHTS. actives 0.85% (n = 360,000). FAM-RPARPAR peptide binding to NRP-1. inhibition, % at 25 µM. Neuropilin-1 (Homo sapiens), O14786. AID 602438, 2012;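 active means inhibition or corrected inhibition above about 18%, plus a signal ratio from 0.5 to 1.5, limit read from the data, passing the limit was not always enough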
m5-HT2A agonist: mouse Htr2a agonists via beta-arrestin recruitment, primary screen, cell-based, luminescence; 5-hydroxytryptamine receptor 2A (Mus musculus), P35363; CHO-K1 mHTR2A beta-arrestin complementation; percent of 30 µM serotonin response; activation, % at 7.6 µM; actives 0.66% (n = 360,000);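 active means activation above a run cutoff, the mean activation of all tested compounds plus 3 SD, cut at about 14% in these data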;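 further: 0% = plate median of compound wells and 100% = 30 µM serotonin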
Lipid droplet: inhibitors of hepatocyte lipid droplet formation, primary screen, imaging, high-throughput imaging, BODIPY stain. AML12 mouse hepatocytes, oleate lipid droplets. actives 0.4% (n = 240,000). inhibition, % at 6.5 µM. AID 1656, 2009;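 active means lipid droplet intensity inhibited by at least 50%, with more than 500 cells counted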
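Material – mouse AML12 hepatocyte cell line, fixed after treatment · Compound dosing – one dose, 6.5 µM compound · Times – compound with oleate, overnight · Measured by – Image-based BODIPY and DAPI two-channel analysis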
Arr-AP2 CP1: inhibitors of arrestin peptide binding to AP2, confirmation, biochemical, cherry pick 1, flow cytometry beads; shares compounds with Arr AP2 block; GST-AP2 beads, FITC arrestin peptide binding; GST-fused beta2-adaptin appendage, R879A mutant; inhibition, % at 10 µM; actives 2% (n = 1,300); AID 504908, 2011;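 active means inhibition above a set limit, roughly 3 SD of non-fluorescent compound noise, cut at about 38% in these data; inactive means inhibition at or below that limit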;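 further: loss of bead fluorescence from 50 nM FITC arrestin peptide bound to appendage; 0% = negative control wells and 100% = excess unlabelled arrestin peptide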
Target sequence (P63010 whole entry, looked up, the tested form may be a part, one chain of several): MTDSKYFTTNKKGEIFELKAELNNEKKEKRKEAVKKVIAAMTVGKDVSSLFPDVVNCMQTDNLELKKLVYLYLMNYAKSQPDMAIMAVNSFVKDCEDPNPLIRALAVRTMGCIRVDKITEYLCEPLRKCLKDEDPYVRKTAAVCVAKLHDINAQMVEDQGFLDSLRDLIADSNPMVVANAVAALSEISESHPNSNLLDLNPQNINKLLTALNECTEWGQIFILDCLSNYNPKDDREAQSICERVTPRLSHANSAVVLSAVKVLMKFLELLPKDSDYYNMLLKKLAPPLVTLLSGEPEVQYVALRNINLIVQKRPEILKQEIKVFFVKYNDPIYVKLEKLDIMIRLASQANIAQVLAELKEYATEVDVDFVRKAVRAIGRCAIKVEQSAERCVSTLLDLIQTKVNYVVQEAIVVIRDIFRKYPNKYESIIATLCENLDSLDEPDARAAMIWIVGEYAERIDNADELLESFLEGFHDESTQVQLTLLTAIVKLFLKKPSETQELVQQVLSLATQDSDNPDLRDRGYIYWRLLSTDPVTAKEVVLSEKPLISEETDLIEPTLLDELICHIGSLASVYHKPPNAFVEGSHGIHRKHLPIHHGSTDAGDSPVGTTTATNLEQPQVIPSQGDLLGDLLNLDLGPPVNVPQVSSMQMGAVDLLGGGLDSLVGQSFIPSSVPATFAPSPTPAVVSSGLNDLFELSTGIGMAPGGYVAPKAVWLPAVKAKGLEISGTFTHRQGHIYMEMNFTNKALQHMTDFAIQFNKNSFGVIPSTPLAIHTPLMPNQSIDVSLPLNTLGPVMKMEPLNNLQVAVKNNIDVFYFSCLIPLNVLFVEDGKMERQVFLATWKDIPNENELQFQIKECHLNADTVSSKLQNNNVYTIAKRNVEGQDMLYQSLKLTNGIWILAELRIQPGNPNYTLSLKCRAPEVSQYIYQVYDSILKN
GST GSH counter: GST-fluorescein capture on glutathione beads, confirmation, artefact control for arrestin-AP2 inhibitor project, biochemical, cherry pick 1, flow cytometry; shares compounds with Arr AP2 block; GST-fluorescein binding to GSH beads, fluorescence, counter-screen; inhibition, % at 10 µM; actives 2% (n = 1,300); AID 588338, 2011;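 active means inhibition above 50%, about 3 SD of the inhibition seen with non-fluorescent compounds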;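 further: fluorescein maleimide labelled GST captured on 4 micron glutathione beads; higher means more loss of bead fluorescence from quenching or blocked binding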
* = called active by the depositor; x = not tested or not shown.

SMILES	Arr AP2 block	PfM18AAP inh	sPLA2-III inh	NRP1-CendR mod	m5-HT2A agonist	Lipid droplet	Arr-AP2 CP1	GST GSH counter
O=C(/C=C/c1ccc(Cl)cc1)NC(=S)Nc1ccc(CN2CCOCC2)cc1	105*	-1	0	2	-2	-6	8	-5
O=C1Nc2ccc(NS(=O)(=O)c3cccs3)c3cccc1c23	96*	-3	-7	-4	-1	x	13	2
COC(=O)[C@]12C[C@H](CC(=O)NCCCN3CCCC3=O)C(=O)N(Cc3ccc4c(c3)OCO4)C1=C[C@H](COCc1ccccc1)O[C@@H]2C	x	x	2	x	x	x	x	x
O=C(NCC1COc2ccccc2O1)c1ccc(NC(=O)C(c2ccccc2)c2ccccc2)cc1 (stereo not given)	99*	-3	-9	11	-1	-3	35	5
OCc1cn(-c2ccccc2)nc1-c1ccco1	0	-49	4	-27	-7	6	x	x
CCOC(=O)C1=C(COC(=O)CCc2ccc(F)cc2)NC(=O)NC1C (stereo not given)	1	x	9	0	-2	x	3	-2
CCOC(=O)CSC1=N/C(=C\c2cccnc2)C(=O)N1c1ccc(OC)cc1	105*	4	1	7	2	-16	2	-4
CCOC(=O)C1=C(COC(=O)COc2ccc(Br)cc2)NC(=O)NC1C (stereo not given)	-4	x	8	-3	4	x	-5	-7
Cc1cc(C)cc(NC(=O)Cn2c(=O)oc3cc(S(=O)(=O)N4CC(C)CC(C)C4)ccc32)c1 (stereo not given)	97*	-1	-10	3	-6	x	-3	-8
Cc1cccc(CN2CCN(C(C)C(=O)NC(C)c3ccccc3)CC2)c1 (stereo not given)	56*	3	10	-1	-2	-4	-10	-8
COc1ccc(Cl)cc1NC(=O)CC(C)=O	5	-4	-18	15	-8	x	3	-8
Cc1ccc(OCCSc2nc3ccccc3n2CC(=O)O)cc1C	54*	-2	0	-8	3	-6	-1	-3
COc1ccc(-n2nnnc2SCC(N)=O)cc1	-4	-9	-1	10	0	1	x	x
O=C1CCc2ccccc2N1	32	-7	7	-1	2	1	x	x
C[C@@H]1CN([C@@H](C)CO)S(=O)(=O)c2ccc(Br)cc2O[C@@H]1CN(C)C(=O)c1ccccn1	x	x	10	5	4	x	x	x
COc1ccc2cc(C(=O)Nc3ccc(F)cc3)sc(=O)c2c1OC	99*	4	0	-17	-5	x	-1	-3
COc1ccc(S(=O)(=O)N2CCOCC2)cc1NC(=O)c1ccc(=O)[nH]c1	-3	x	0	-6	4	x	-8	-1
CCN(CC(=O)Nc1c(F)cccc1F)C(=O)CCNS(=O)(=O)c1ccc(C)c(C)c1	58*	x	0	2	-4	x	-4	0
CCCN1CCCCC(NC(C)=O)C1=O (stereo not given)	x	x	4	x	x	x	x	x
Cc1cccc(OC(C)C(=O)Nc2ccc3c(c2)OCCO3)c1 (stereo not given)	-13	x	3	-8	3	x	-3	-11
COc1ccc(OCC(=O)Nc2cc3oc4ccccc4c3cc2OC)cc1	28	-5	x	4	2	2	1	19
CCOc1cc(C(=O)Nc2cc3c(cc2N2CCCC2)n(C)c(=O)n3C)cc(OCC)c1OCC	15	21	8	6	-1	26	5	3
COc1ccc(-n2c(SCC(=O)Nc3ccc(Oc4ccccc4)cc3)nnc2-c2ccc(C)cc2)cc1	x	x	7	x	x	x	x	x
COc1cc(OC)cc(C(=O)N[C@H](C(=O)Nc2nc(-c3cc(OC)ccc3OC)cs2)C(C)C)c1	58*	-8	-13	-3	-3	13	-15	15
CCCS(=O)(=O)N1CCCC(C(=O)NCC2CCCO2)C1 (stereo not given)	80*	-1	9	7	2	x	3	-3
SMILES	Arr AP2 block	PfM18AAP inh	sPLA2-III inh	NRP1-CendR mod	m5-HT2A agonist	Lipid droplet	Arr-AP2 CP1	GST GSH counter
Cc1cc(Br)ccc1OCCNCc1ccccc1	56*	6	0	-9	13	2	-2	-13
COc1ccc(NC(=O)/C(=C/c2cccnc2)NC(=O)c2cccs2)cc1	66*	-7	-2	4	7	-6	-8	0
CC(C)(C)OC(=O)N1CCC[C@@H]1C(=O)N1CCC[C@H]1C(=O)NCc1ccccc1	x	x	2	x	x	x	x	x
CC(=O)N1CCc2c1cccc2S(=O)(=O)NC(CC(C)C)C(=O)Nc1ccccc1C (stereo not given)	x	x	0	x	x	x	x	x
COc1ccc(C)cc1NS(=O)(=O)c1ccc2c(c1)N(C)CCO2	43	-12	-2	16	1	-29	x	x
CCOc1ccccc1NC(=O)Nc1cnccn1	103*	7	1	2	-2	21	1	16
Cc1ccc(-n2nc3c(c2NC(=O)CC(C)C)CS(=O)(=O)C3)cc1	1	-2	1	5	11	-3	x	x
COCCC(=O)NC1CCCc2c1cnn2-c1cccc(C)c1C (stereo not given)	-4	4	14	-16	2	-7	x	x
O=C(NCc1ccc(Cl)cc1)C1CCN(S(=O)(=O)c2cccc3nonc23)CC1	109*	-10	4	-1	10	5	23	52*
Cc1ccc(C(=O)OCc2nnc(-c3ccccc3)o2)s1	4	x	1	6	8	x	x	x
CC(C)CSc1nnc2c3ccccc3n(C)c2n1	13	-1	4	-26	-3	-6	x	x
Cc1cccc(C)c1NC(=O)CN(C)C(=O)c1cccc(NS(=O)(=O)c2ccccc2)c1	59*	x	-3	-6	8	x	-11	-1

Screening results deposited in PubChem BioAssay by several laboratories.
